Assay results published in ChEMBL document CHEMBL4177755, “Combating Drug-Resistant Fungi with Novel Imperfectly Amphipathic Palindromic Peptides” (J Med Chem, 2018).

Experiments:
Type in all cases: functional
Escherichia coli [1] = experiment: Antibacterial activity against Escherichia coli ATCC 25922 after 18 hrs in presence of CaCl2 by broth dilution method
Escherichia coli [2] = experiment: Antibacterial activity against Escherichia coli ATCC 25922 after 18 hrs in presence of ZnCl2 by broth dilution method
[3] = system: Staphylococcus epidermidis; experiment: Bactericidal activity against Staphylococcus epidermidis ATCC 12228
Procedure, shortened: (§1)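 Wells from the 24 h, 37 °C MHB microdilution plates (bacteria at a final (0.5−1) × 10^5 CFU/mL; peptide diluted in 0.2% BSA) were plated on agar and incubated overnight. MBC is the lowest concentration killing >99.9% of cells. Each test was reproduced at least 3 times.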

Staphylococcus aureus [4] = experiment: Antibacterial activity against Staphylococcus aureus ATCC 25923 after 24 hrs
Procedure, shortened: (§2)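 Modified NCCLS broth microdilution. Mid-log bacteria at (0.5−1) × 10^5 CFU/mL in MHB were mixed 1:1 with peptide serially diluted in 0.2% BSA and incubated 24 h at 37 °C. Absorbance was read at 492 nm; MIC is the lowest concentration inhibiting 95% of growth. At least 3 repeats.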

Staphylococcus aureus [5] = experiment: Antibacterial activity against methicillin-resistant Staphylococcus aureus ATCC 4330 after 24 hrs; procedure, shortened: as §2
Escherichia coli [6] = experiment: Antibacterial activity against Escherichia coli ATCC 25922 after 18 hrs in presence of NaCl by broth dilution method
Staphylococcus aureus [7] = experiment: Bactericidal activity against methicillin-resistant Staphylococcus aureus ATCC 4330
Procedure, shortened: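 Bacteria at (0.5−1) × 10^5 CFU/mL in MHB were exposed to serially diluted peptide (0.2% BSA) for 24 h at 37 °C, then 50 μL aliquots were plated on agar overnight. MBC is the lowest concentration killing >99.9% of cells. At least 3 repeats.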

Staphylococcus aureus [8] = experiment: Antibacterial activity against Staphylococcus aureus ATCC 29213 after 24 hrs; procedure, shortened: as §2
Escherichia coli [9] = experiment: Antibacterial activity against Escherichia coli ATCC 25922 after 18 hrs in presence of FeCl3 by broth dilution method
Escherichia coli [10] = experiment: Antibacterial activity against Escherichia coli ATCC 25922 after 18 hrs in presence of 50% human heat-inactivated serum by broth dilution method
Staphylococcus aureus [11] = experiment: Bactericidal activity against Staphylococcus aureus ATCC 29213; procedure, shortened: as §1
Salmonella typhimurium [12] = experiment: Antibacterial activity against Salmonella typhimurium ATCC 14028 after 24 hrs; settings: Salmonella enterica subsp. enterica serovar Typhimurium
Procedure, shortened: (§3)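 Broth microdilution. Mid-log bacteria in MHB at a final (0.5−1) × 10^5 CFU/mL were mixed with equal volumes of peptide serially diluted in 0.2% BSA. Plates were incubated 24 h at 37 °C and read at A492. MIC is the lowest concentration inhibiting 95% of growth. Each test was repeated at least 3 times.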

Staphylococcus aureus [13] = experiment: Bactericidal activity against Staphylococcus aureus ATCC 25923; procedure, shortened: as §1
Escherichia coli [14] = experiment: Antibacterial activity against Escherichia coli ATCC 25922 after 18 hrs in presence of 25% human heat-inactivated serum by broth dilution method
[15] = system: Salmonella enterica subsp. enterica serovar Pullorum; experiment: Bactericidal activity against Salmonella pullorum ATCC 7913; procedure, shortened: as §1
[16] = system: Staphylococcus epidermidis; experiment: Antibacterial activity against Staphylococcus epidermidis ATCC 12228 after 24 hrs; procedure, shortened: as §3
Escherichia coli [17] = experiment: Antibacterial activity against Escherichia coli ATCC 25922 after 18 hrs in presence of MgCl2 by broth dilution method
Escherichia coli [18] = experiment: Antibacterial activity against Escherichia coli ATCC 25922 after 18 hrs in presence of KCl by broth dilution method
Escherichia coli [19] = experiment: Antibacterial activity against Escherichia coli ATCC 25922 after 24 hrs; procedure, shortened: as §3
Escherichia coli [20] = experiment: Antibacterial activity against Escherichia coli 1005 after 24 hrs; procedure, shortened: as §3
[21] = system: Salmonella enterica subsp. enterica serovar Pullorum; experiment: Antibacterial activity against Salmonella pullorum ATCC 7913 after 24 hrs; procedure, shortened: as §3
Escherichia coli [22] = experiment: Bactericidal activity against Escherichia coli 1005; procedure, shortened: as §1
Escherichia coli [23] = experiment: Antibacterial activity against Escherichia coli ATCC 25922 after 18 hrs in presence of NH4Cl by broth dilution method
Salmonella typhimurium [24] = experiment: Bactericidal activity against Salmonella typhimurium ATCC 14028; settings: Salmonella enterica subsp. enterica serovar Typhimurium; procedure, shortened: as §1
Escherichia coli [25] = experiment: Antibacterial activity against Escherichia coli ATCC 25922 after 18 hrs in presence of 12.5% human heat-inactivated serum by broth dilution method
Escherichia coli [26] = experiment: Bactericidal activity against Escherichia coli ATCC 25922; procedure, shortened: as §1

GENTAMICIN
MIC (Escherichia coli [1]): 1 µM | MIC (Escherichia coli [2]): 2 µM | MBC99.9 [3]: 1 µM | MIC95 (Staphylococcus aureus [4]): 1 µM | MIC95 (Staphylococcus aureus [5]): 8 µM | MIC (Escherichia coli [6]): 2 µM | MBC99.9 (Staphylococcus aureus [7]): 8 µM | MIC95 (Staphylococcus aureus [8]): 1 µM | MIC (Escherichia coli [9]): 1 µM | MIC (Escherichia coli [10]): 2 µM | MBC99.9 (Staphylococcus aureus [11]): 1 µM | MIC95 (Salmonella typhimurium [12]): 2 µM | MBC99.9 (Staphylococcus aureus [13]): 1 µM | MIC (Escherichia coli [14]): 1 µM | MBC99.9 [15]: 2 µM | MIC95 [16]: 0.5 µM | MIC (Escherichia coli [17]): 1 µM | MIC (Escherichia coli [18]): 1 µM | MIC95 (Escherichia coli [19]): 1 µM | MIC95 (Escherichia coli [20]): 0.5 µM | MIC95 [21]: 1 µM | MBC99.9 (Escherichia coli [22]): 1 µM | MIC (Escherichia coli [23]): 2 µM | MBC99.9 (Salmonella typhimurium [24]): 4 µM | MIC (Escherichia coli [25]): 1 µM | MBC99.9 (Escherichia coli [26]): 2 µM
